Experimental data as given in ChEMBL document CHEMBL3616436, “Synthesis, cytotoxicity and antimicrobial activity of thiourea derivatives incorporating 3-(trifluoromethyl)phenyl moiety” (Eur J Med Chem, 2015).
Values after ≈ are worked out from the molar mass of the structure shown.

Experiments:
[1] = tested on: Staphylococcus aureus; test: Antimicrobial activity against hospital methicillin-resistant Staphylococcus aureus 81/05 after 18 hrs by twofold serial microdilution method; type: functional; conditions: 81/05, 18 h
In short: (§1)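 Twofold serial microdilution in Mueller-Hinton broth. Compound stock was made in DMSO and diluted in sterile water. Tested range was 0.125–512 µg/mL. Final inoculum was 10^5 CFU/mL. Plates were incubated 18 h at 35 °C. MIC is the lowest concentration preventing visible growth.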

[2] = tested on: Staphylococcus aureus; test: Antimicrobial activity against Staphylococcus aureus ATCC 25923 at 400 ug after 18 hrs by disc-diffusion method; type: functional; conditions: ATCC 25923, 18 h, read-out: IZ
In short: (§2)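 Disc diffusion on Mueller-Hinton II agar per CLSI; 9 mm paper discs loaded with 400 µg compound from DMSO solution, dried, placed on agar; growth inhibition zone diameter read after 18 h at 35°C.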

[3] = tested on: Staphylococcus aureus; test: Antimicrobial activity against Staphylococcus aureus NCTC 4163 at 400 ug after 18 hrs by disc-diffusion method; type: functional; conditions: NCTC 4163, 18 h, read-out: IZ; in short: as §2
[4] = Antiviral activity against Bovine viral diarrhea virus 1-NADL ATCC VR-534 infected in MDBK cells assessed as protection against virus-induced cytopathogenicity after 3 to 4 days by MTT assay; type: functional, cell-based; conditions: Bovine viral diarrhea virus isolates and strains, ATCC VR-534, MDBK
In short: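 Cells seeded in 96-well plates (BHK 5x10^4, MDBK 3x10^4 cells/well), grown overnight to confluence, infected at m.o.i. 0.01 (BHK for Reo-1, MDBK for BVDV); serial compound dilutions in maintenance medium with 0.5% inactivated FBS added after 1 h; viability by MTT after 3–4 days at 37°C; EC50 for 50% protection by linear regression.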

[5] = tested on: Vesicular stomatitis virus; test: Antiviral activity against Vesicular stomatitis virus ATCC VR 1540 infected in African green monkey Vero 76 cells assessed as reduction of virus-plaque formation after 2 days by crystal violet staining; type: functional, organism-based; conditions: ATCC VR 1540, Vero, 48 h
[6] = tested on: Staphylococcus aureus; test: Antimicrobial activity against hospital methicillin-resistant Staphylococcus aureus 80/05 after 18 hrs by twofold serial microdilution method; type: functional; conditions: 80/05, 18 h; in short: as §1
[7] = tested on: Staphylococcus epidermidis; test: Ratio of ciprofloxacin MIC to compound MIC for hospital methicillin-resistant Staphylococcus epidermidis 63/04 after 18 hrs by twofold serial microdilution method; type: functional
In short: (§3)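 Ratio of MICs for ciprofloxacin and test agent, each from twofold serial broth microdilution in Mueller-Hinton broth following CLSI guidelines. DMSO stock was diluted in sterile water to 0.125–512 µg/mL, with a final inoculum of 10^5 CFU/mL.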

[8] = Cytotoxicity against bovine MDBK cells assessed as cell viability after 48 to 96 hrs by MTT assay; type: cell-based, Bos taurus; conditions: cattle
[9] = tested on: Staphylococcus epidermidis; test: Antimicrobial activity against Staphylococcus epidermidis ATCC 12228 at 400 ug after 18 hrs by disc-diffusion method; type: functional; conditions: ATCC 12228, 18 h, read-out: IZ; in short: as §2
[10] = tested on: Staphylococcus aureus; test: Antimicrobial activity against hospital methicillin-resistant Staphylococcus aureus 79/05 after 18 hrs by twofold serial microdilution method; type: functional; conditions: 79/05, 18 h; in short: as §1
[11] = tested on: Staphylococcus epidermidis; test: Antimicrobial activity against hospital methicillin-resistant Staphylococcus epidermidis 76/04 after 18 hrs by twofold serial microdilution method; type: functional; conditions: 76/04, 18 h; in short: as §1
[12] = tested on: Mycobacterium tuberculosis; test: Antimycobacterial activity against Mycobacterium tuberculosis H37Rv ATCC 25618; type: functional
In short: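 Classical test-tube successive-dilution method in Youmans' modification of Proskauer and Beck liquid medium with 10% bovine serum. Inoculum came from 14-day cultures. DMSO stock was 10 mg/mL, diluted geometrically in medium. Tubes were incubated at 37 °C. Concentrations tested were 3.1, 6.2, 12.5, 25, 50 and 100 µg/ml. MIC is the minimum concentration inhibiting growth relative to compound-free tubes.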

[13] = tested on: Staphylococcus aureus; test: Antimicrobial activity against Staphylococcus aureus ATCC 25923 after 18 hrs by twofold serial microdilution method; type: functional; conditions: ATCC 25923, 18 h
[14] = Cytotoxicity against BHK cells assessed as cell viability after 48 to 96 hrs by MTT assay; type: cell-based, Mesocricetus auratus; conditions: hamster
[15] = tested on: Staphylococcus epidermidis; test: Ratio of ciprofloxacin MIC to compound MIC for hospital methicillin-resistant Staphylococcus epidermidis 23/04 after 18 hrs by twofold serial microdilution method; type: functional; in short: as §3
[16] = tested on: Coxsackievirus B5; test: Antiviral activity against Human coxsackievirus B5 ATCC VR-29 infected in African green monkey Vero 76 cells assessed as reduction of virus-plaque formation after 3 days by crystal violet staining; type: functional, organism-based; conditions: Enterovirus B, ATCC VR-29, Vero, 72 h
In short: (§4)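 Plaque reduction: Vero-76 at 2x10^5 cells/well grown to confluent monolayers, infected 2 h at 50–100 PFU/well; after removing unadsorbed virus, overlay of D-MEM, 1% inactivated FBS, 0.75% methylcellulose with or without serial compound dilutions; 3 days at 37°C, fixed and stained with crystal violet in 50% ethanol, plaques counted; EC50 by linear regression.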

[17] = tested on: Staphylococcus aureus; test: Antimicrobial activity against hospital methicillin-resistant Staphylococcus aureus 522/11 after 18 hrs by twofold serial microdilution method; type: functional; conditions: 522/11, 18 h; in short: as §1
[18] = tested on: Enterococcus faecalis; test: Antimicrobial activity against Enterococcus faecalis ATCC 29212 at 400 ug after 18 hrs by disc-diffusion method; type: functional; conditions: ATCC 29212, 18 h, read-out: IZ; in short: as §2
[19] = tested on: Staphylococcus epidermidis; test: Ratio of ciprofloxacin MIC to compound MIC for hospital methicillin-resistant Staphylococcus epidermidis 62/04 after 18 hrs by twofold serial microdilution method; type: functional; in short: as §3
[20] = tested on: Enterococcus hirae; test: Antimicrobial activity against Enterococcus hirae ATCC 10541 at 400 ug after 18 hrs by disc-diffusion method; type: functional; conditions: ATCC 10541, 18 h, read-out: IZ; in short: as §2
[21] = tested on: Yellow fever virus; test: Antiviral activity against Yellow fever virus 17D infected in BHK cells assessed as protection against virus-induced cytopathogenicity after 3 to 4 days by MTT assay; type: functional, cell-based
[22] = tested on: Staphylococcus epidermidis; test: Antimicrobial activity against hospital methicillin-resistant Staphylococcus epidermidis 16/04 after 18 hrs by twofold serial microdilution method; type: functional; conditions: 16/04, 18 h; in short: as §1
[23] = tested on: Staphylococcus aureus; test: Ratio of ciprofloxacin MIC to compound MIC for hospital methicillin-resistant Staphylococcus aureus 54/05 after 18 hrs by twofold serial microdilution method; type: functional; in short: as §3
[24] = Cytotoxicity against human MT4 cells; type: cell-based
[25] = tested on: Staphylococcus aureus; test: Antimicrobial activity against Staphylococcus aureus ATCC 6538 after 18 hrs by twofold serial microdilution method; type: functional; conditions: ATCC 6538, 18 h
[26] = tested on: Staphylococcus epidermidis; test: Antimicrobial activity against Staphylococcus epidermidis ATCC 35984 at 400 ug after 18 hrs by disc-diffusion method; type: functional; conditions: ATCC 35984, 18 h, read-out: IZ; in short: as §2
[27] = tested on: Human alphaherpesvirus 1; test: Antiviral activity against Human herpesvirus 1 KOS ATCC VR-1493 infected in African green monkey Vero 76 cells assessed as reduction of virus-plaque formation after 3 days by crystal violet staining; type: functional, organism-based; conditions: Human alphaherpesvirus 1, KOS ATCC VR1493, Vero, 72 h; in short: as §4
[28] = tested on: Vaccinia virus; test: Antiviral activity against Human Vaccinia virus ATCC VR-1549 infected in African green monkey Vero 76 cells assessed as reduction of virus-plaque formation after 3 days by crystal violet staining; type: functional, organism-based; conditions: Orthopoxvirus vaccinia, ATCC VR-1549, Vero, 72 h
[29] = tested on: Staphylococcus aureus; test: Antimicrobial activity against hospital methicillin-resistant Staphylococcus aureus 57/05 after 18 hrs by twofold serial microdilution method; type: functional; conditions: 57/05, 18 h; in short: as §1

Compound	MIC [1]	zone of inhibition at 400 µg/disc [2]	zone of inhibition at 400 µg/disc [3]	EC50 [4]	EC50 [5]	MIC [6]	Ratio [7]	zone of inhibition at 400 µg/disc [9]	MIC [10]	MIC [11]	MIC [12]	MIC [13]	Ratio [15]	EC50 [16]	MIC [17]	zone of inhibition at 400 µg/disc [18]	Ratio [19]	zone of inhibition at 400 µg/disc [20]	EC50 [21]	MIC [22]	further results
FC(F)(F)c1cccc(NC(=S)Nc2cccc(Br)c2)c1	1 mg/L (≈ 2.67 µM)	28 mm	28 mm	> 10 µM	> 14 µM	0.5 mg/L (≈ 1.33 µM)	128	29 mm	0.5 mg/L (≈ 1.33 µM)	1 mg/L (≈ 2.67 µM)	100 mg/L (≈ 267 µM)	1 mg/L (≈ 2.67 µM)	128	> 14 µM	0.5 mg/L (≈ 1.33 µM)	18 mm	128	13 mm	> 10 µM	2 mg/L (≈ 5.33 µM)	CC50 [8]: 10 µM; CC50 [14]: 10 µM; Ratio [23]: 128; CC50 [24]: 9.2 µM; MIC [25]: 1 mg/L (≈ 2.67 µM); zone of inhibition at 400 µg/disc [26]: 27 mm; EC50 [27]: > 14 µM; EC50 [28]: > 14 µM; MIC [29]: 1 mg/L (≈ 2.67 µM)
Fc1cccc(NC(=S)Nc2cccc(C(F)(F)F)c2)c1	8 mg/L (≈ 25.5 µM)	22 mm	20 mm	> 10 µM	> 20 µM	8 mg/L (≈ 25.5 µM)	128	19 mm	8 mg/L (≈ 25.5 µM)	16 mg/L (≈ 50.9 µM)	25 mg/L (≈ 79.5 µM)	4 mg/L (≈ 12.7 µM)	128	> 20 µM	8 mg/L (≈ 25.5 µM)	14 mm	128	25 mm	> 9.4 µM	8 mg/L (≈ 25.5 µM)	CC50 [8]: 10 µM; CC50 [14]: 9.4 µM; Ratio [23]: 128; CC50 [24]: 20 µM; MIC [25]: 4 mg/L (≈ 12.7 µM); zone of inhibition at 400 µg/disc [26]: 19 mm; EC50 [27]: > 20 µM; EC50 [28]: > 20 µM; MIC [29]: 4 mg/L (≈ 12.7 µM)
FC(F)(F)c1cccc(NC(S)=Nc2ccc(Cl)c(Cl)c2)c1	1 mg/L (≈ 2.74 µM)	14 mm	15 mm	> 10 µM	> 16 µM	2 mg/L (≈ 5.48 µM)	128	13 mm	2 mg/L (≈ 5.48 µM)	1 mg/L (≈ 2.74 µM)	50 mg/L (≈ 137 µM)	0.5 mg/L (≈ 1.37 µM)	128	> 16 µM	1 mg/L (≈ 2.74 µM)	12 mm	128	15 mm	> 9.5 µM	2 mg/L (≈ 5.48 µM)	Ratio [23]: 128; MIC [25]: 0.5 mg/L (≈ 1.37 µM); zone of inhibition at 400 µg/disc [26]: 13 mm; EC50 [27]: > 16 µM; EC50 [28]: > 16 µM; MIC [29]: 2 mg/L (≈ 5.48 µM)
